From article PMC4743058 (Genes & Development, 2016)
Where a SMILES comes first, the peptide text is derived from it. The star is where a group is joined. Cbz = O=C(OCc1ccccc1)*

Legend:
[1] = system: Hs-p53; test: Hs-p53 degradation in p53/Mdm2 double-knockout cells; format: cell-based, human; expressed in mouse embryonic fibroblasts; conditions: 4 h before harvest, Western blot
[2] = system: Lj-p53; test: Lj-p53 degradation in p53/Mdm2 double-knockout cells; format: cell-based; conditions: 4 h before harvest, Western blot, lane 4
[3] = system: Hs-p53–HDM2^Nterm; test: In vitro pull-down of Hs-p53 by HDM2Nterm in presence of inhibitor; format: binding, human; conditions: in vitro translated proteins, inhibitor 30 min, Fig. 7A lanes 1–3
[4] = system: Hs-p53–Lj-Mdm2^Nterm; test: In vitro pull-down of Hs-p53 by Lj-Mdm2Nterm in presence of inhibitor; format: binding, human p53; lamprey (Lethenteron japonicum) Mdm2; conditions: in vitro translated proteins, inhibitor 30 min, Fig. 7A lanes 4–6
[5] = system: Lj-p53–Lj-Mdm2^Nterm; test: In vitro pull-down of Lj-p53 by Lj-Mdm2Nterm in presence of inhibitor; format: binding, lamprey (Lethenteron japonicum); conditions: Fig. 7A
Outline: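 Anti-HA antibody (1 µg per 10 µL Protein G beads, 1 h in PBST–3% BSA) captured in vitro translated HA-tagged Mdm2 N-terminal bait (30 min, rotating). Test compound was added at the required concentrations for 30 min, with DMSO as control. In vitro translated Flag-Lj-p53 was then added for 1 h. Beads were washed, and eluates were heated 5 min at 95°C, run on SDS-PAGE and immunoblotted with HRP anti-Flag.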

block of binding of Hs-p53 to Lj-Mdm2Nterm [4] | block of binding of Lj-p53 to Lj-Mdm2Nterm ([5]; in vitro translated proteins, inhibitor 30 min) | interaction with the p53-binding pocket in Lj-Mdm2Nterm ([5]; inferred from pull-down) | Compound | block of Lj-Mdm2-mediated Hs-p53 degradation by proteasome inhibitor [1] | block of Lj-Mdm2-mediated Lj-p53 reduction by proteasome inhibitor [2] | block of binding of Hs-p53 to HDM2Nterm [3]
– | – | – | CC(C)C[C@@H](C=O)NC(=O)[C@H](CC(C)C)NC(=O)[C@H](CC(C)C)NC(=O)OCc1ccccc1 [MG132] (Cbz-Leu-Leu-Leu-aldehyde) | only partially blocked | partially blocked | –
not by Nutlin | not by Nutlin | interacts poorly, if at all | Nutlin | – | – | could block the binding of Hs-p53 to HDM2^Nterm
